In data set [1] the target is T1, Serine/threonine-protein kinase mTOR (Homo sapiens, UniProt P42345). As to the kind of experiment: Inhibition of mTORC1 expressed in HEK293 cells assessed as PRAS40 Ser183 phosphorylation level by LanthaScreen cellular assay. In kind it is cell-based. In outline: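 HEK293E cells stably expressing GFP-substrate fusions (AKT for pThr308; PRAS40 for pSer183), 20,000 per well, serum-starved overnight in low-glucose DMEM + 0.1% BSA. Lysed with 2 nM Tb-labeled phosphospecific antibody; TR-FRET read after 2 h at room temperature. IC50 by curve fitting.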

Data set [2] deals with PC-3. As to the kind of experiment: Growth inhibition of human PC3 cells after 72 hrs by ATPlite assay. In kind it is functional. The note with it: PC-3, 72 h. In outline:
(§1)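 Cells seeded at about 3000 per well, grown 24 h, then given fresh medium and test compound in triplicate at 0.5 to 100µM in DMSO (0.5% final). Exposure 72 h at 37 °C, 5% CO₂. Viability measured by ATPlite luminescence and normalized to DMSO-treated controls. GI50 obtained by curve fitting. HeLa cultured in DMEM/10% FBS; MCF7, MDA-MB-231 and PC3 cultured in RPMI+GlutaMAX/10% FBS.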
(ATP-based viability assays read luminescence as a measure of living cells.)

The subject of data set [3] is HeLa. As to the kind of experiment: Growth inhibition of human HeLa cells after 72 hrs by ATPlite assay. In kind it is functional. In outline:
as §1

Data set [4] deals with RAC-alpha serine/threonine-protein kinase (Homo sapiens) (UniProt P31749). As to the kind of experiment: Inhibition of AKT1 by biochemical assay.
The target in data set [5] is T1, Serine/threonine-protein kinase mTOR. The data set can be described thus: Inhibition of mTOR by LanthaScreen Eu kinase binding assay. In outline:
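Eu kinase binding TR-FRET displacement with FRAP1 (mTOR) at 5 nM, kinase tracer 20 nM and Eu-anti-GST antibody 2 nM, all final. Buffer 25 mM Tris-HCl, 5 mM MgCl2, 0.02% CHAPS.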

Data set [6] concerns MDA-MB-231. As to the kind of experiment: Growth inhibition of human MDA-MB-231 cells after 72 hrs by ATPlite assay. In kind it is functional. Particulars: MDA-MB-231, 72 h. In outline:
as §1

Data set [7] deals with MCF7. The data set can be described thus: Growth inhibition of human MCF7 cells after 72 hrs by ATPlite assay. In kind it is functional. Particulars: MCF7, 72 h. In outline:
as §1

For data set [8], the target named is Phosphatidylinositol 4,5-bisphosphate 3-kinase catalytic subunit alpha isoform (Homo sapiens, UniProt P42336). The data set can be described thus: Inhibition of PI3Kalpha by LanthaScreen Eu kinase binding assay. An outline of the steps:
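Eu kinase binding TR-FRET assay (tracer displacement). PIK3CA/PIK3R1 at 5 nM with kinase tracer 20 nM and Eu-anti-His antibody 2 nM, all final. Buffer 25 mM Tris-HCl, 5 mM MgCl2, 0.02% CHAPS.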

Data set [9] deals with T2, 3-phosphoinositide-dependent protein kinase 1 (Homo sapiens, UniProt O15530).
T2 sequence (O15530 whole entry): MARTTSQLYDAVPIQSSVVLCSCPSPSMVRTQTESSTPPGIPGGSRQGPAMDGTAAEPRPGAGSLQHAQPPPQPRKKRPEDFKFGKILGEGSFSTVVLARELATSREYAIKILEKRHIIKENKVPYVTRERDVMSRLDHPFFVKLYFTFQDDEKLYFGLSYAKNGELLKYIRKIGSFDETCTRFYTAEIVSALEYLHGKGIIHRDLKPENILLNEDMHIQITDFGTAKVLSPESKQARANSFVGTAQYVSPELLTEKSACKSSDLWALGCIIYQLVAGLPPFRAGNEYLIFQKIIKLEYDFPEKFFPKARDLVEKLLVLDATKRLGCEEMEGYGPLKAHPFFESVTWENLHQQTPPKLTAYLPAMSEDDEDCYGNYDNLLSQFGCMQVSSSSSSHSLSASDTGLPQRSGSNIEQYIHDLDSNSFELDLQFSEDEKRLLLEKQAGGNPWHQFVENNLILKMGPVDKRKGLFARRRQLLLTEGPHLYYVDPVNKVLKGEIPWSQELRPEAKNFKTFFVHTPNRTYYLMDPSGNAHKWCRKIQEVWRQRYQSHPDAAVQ
As to the kind of experiment: Inhibition of PDK1 by Z'-LYTE kinase activity assay.

For data set [10], the target named is Phosphatidylinositol 4,5-bisphosphate 3-kinase catalytic subunit gamma isoform (Homo sapiens, UniProt P48736). As to the kind of experiment: Inhibition of PI3Kgamma.
Data set [11] has as its target T3, Phosphatidylinositol 4,5-bisphosphate 3-kinase catalytic subunit delta isoform (Homo sapiens, UniProt O00329).
T3 sequence (O00329 whole entry): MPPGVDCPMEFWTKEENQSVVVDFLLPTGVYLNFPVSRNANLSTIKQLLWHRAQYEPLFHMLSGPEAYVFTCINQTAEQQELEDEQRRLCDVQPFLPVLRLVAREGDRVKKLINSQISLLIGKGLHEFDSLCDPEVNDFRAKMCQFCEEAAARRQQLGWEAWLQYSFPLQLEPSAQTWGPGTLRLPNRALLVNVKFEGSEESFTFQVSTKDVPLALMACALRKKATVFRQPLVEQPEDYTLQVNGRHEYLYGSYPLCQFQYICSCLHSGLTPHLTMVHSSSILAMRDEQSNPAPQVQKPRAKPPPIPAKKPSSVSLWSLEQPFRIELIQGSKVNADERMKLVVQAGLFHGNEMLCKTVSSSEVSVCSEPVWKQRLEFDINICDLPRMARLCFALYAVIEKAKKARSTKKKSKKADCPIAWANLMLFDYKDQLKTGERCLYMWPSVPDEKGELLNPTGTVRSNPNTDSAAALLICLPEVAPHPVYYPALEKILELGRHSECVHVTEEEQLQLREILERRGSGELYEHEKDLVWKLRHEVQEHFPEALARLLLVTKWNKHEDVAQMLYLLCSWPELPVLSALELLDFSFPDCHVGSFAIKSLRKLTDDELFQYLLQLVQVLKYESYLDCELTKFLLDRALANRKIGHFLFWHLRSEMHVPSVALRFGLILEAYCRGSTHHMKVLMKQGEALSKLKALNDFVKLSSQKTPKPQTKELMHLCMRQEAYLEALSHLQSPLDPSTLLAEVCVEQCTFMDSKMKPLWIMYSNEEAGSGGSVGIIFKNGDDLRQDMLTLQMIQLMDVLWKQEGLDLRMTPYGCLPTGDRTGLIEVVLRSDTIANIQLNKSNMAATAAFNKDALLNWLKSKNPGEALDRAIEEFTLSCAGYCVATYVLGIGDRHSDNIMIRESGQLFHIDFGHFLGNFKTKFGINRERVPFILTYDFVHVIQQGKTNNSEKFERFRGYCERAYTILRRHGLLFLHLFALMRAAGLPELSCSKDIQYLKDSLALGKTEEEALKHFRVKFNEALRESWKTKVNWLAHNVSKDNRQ
The data set can be described thus: Inhibition of PI3Kdelta. The note with it: read-out: IC50.

The test system of data set [12] is Plasma. As to the kind of experiment: Metabolic stability in rat plasma assessed as compound remaining at 1 uM after 60 mins by Lc/Ms method. Type of data set: ADME, cell-free. The note with it: 1 h. An outline of the steps:
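Compound at 1 µM (2.5% DMSO final) in fresh rat plasma at 37 °C. Stopped at 0, 30 and 60 min with two volumes methanol plus internal standard, then LC-MS. Percent parent remaining relative to 0 min, from peak area ratios to internal standard. Duplicate runs, with a plasma-labile positive control.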

The test system of data set [13] is Liver microsomes. The data set can be described thus: Metabolic stability in rat liver microsomes. In kind it is ADME, Microsome. In outline:
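Rat liver microsomes (1 mg/ml protein) with 4µM compound in 50mM phosphate pH 7.2. Pre-incubated 5 min at 37.5 °C, then started with 2mM NADPH and run 1 h. Samples taken every 15 min, quenched in methanol with internal standard, analyzed by LC-MS. Duplicate runs alongside two control compounds of known half-life. Half-life reported.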

pIC50: −log10 of the molar value. The source made the active and inactive calls. The calls are words filed in the database; no cut-off is given here. Bounds are passed on as bounds.

Sequence of Phosphatidylinositol 4,5-bisphosphate 3-kinase catalytic subunit alpha isoform (P42336 whole entry, canonical isoform): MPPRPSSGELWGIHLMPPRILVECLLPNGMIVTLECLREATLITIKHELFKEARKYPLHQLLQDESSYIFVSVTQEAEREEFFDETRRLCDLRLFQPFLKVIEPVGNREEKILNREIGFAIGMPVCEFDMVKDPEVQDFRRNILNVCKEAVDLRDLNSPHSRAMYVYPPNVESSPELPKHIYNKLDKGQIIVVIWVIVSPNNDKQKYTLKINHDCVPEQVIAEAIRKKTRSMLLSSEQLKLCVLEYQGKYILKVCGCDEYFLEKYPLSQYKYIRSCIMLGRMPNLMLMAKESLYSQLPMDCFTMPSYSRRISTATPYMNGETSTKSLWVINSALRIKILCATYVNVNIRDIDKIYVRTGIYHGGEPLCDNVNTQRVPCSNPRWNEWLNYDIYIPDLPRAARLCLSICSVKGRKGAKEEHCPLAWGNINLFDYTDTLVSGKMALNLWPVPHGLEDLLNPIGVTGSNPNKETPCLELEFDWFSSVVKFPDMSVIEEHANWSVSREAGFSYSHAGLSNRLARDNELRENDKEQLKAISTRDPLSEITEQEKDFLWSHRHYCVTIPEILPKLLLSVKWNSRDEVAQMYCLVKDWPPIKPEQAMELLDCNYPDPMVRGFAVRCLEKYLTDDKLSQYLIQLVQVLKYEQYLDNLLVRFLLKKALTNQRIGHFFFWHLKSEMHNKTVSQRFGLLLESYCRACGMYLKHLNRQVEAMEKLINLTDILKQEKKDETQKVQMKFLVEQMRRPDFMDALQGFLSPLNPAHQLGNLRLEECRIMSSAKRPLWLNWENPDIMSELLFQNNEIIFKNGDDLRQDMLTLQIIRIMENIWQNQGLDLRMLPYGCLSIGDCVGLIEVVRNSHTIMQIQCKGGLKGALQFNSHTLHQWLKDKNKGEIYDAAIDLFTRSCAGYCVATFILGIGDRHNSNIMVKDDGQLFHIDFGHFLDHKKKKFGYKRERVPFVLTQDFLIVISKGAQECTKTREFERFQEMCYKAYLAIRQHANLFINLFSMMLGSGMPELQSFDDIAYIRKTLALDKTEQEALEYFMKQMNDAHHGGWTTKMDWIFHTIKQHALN
Sequence of RAC-alpha serine/threonine-protein kinase (Homo sapiens) (P31749 whole entry): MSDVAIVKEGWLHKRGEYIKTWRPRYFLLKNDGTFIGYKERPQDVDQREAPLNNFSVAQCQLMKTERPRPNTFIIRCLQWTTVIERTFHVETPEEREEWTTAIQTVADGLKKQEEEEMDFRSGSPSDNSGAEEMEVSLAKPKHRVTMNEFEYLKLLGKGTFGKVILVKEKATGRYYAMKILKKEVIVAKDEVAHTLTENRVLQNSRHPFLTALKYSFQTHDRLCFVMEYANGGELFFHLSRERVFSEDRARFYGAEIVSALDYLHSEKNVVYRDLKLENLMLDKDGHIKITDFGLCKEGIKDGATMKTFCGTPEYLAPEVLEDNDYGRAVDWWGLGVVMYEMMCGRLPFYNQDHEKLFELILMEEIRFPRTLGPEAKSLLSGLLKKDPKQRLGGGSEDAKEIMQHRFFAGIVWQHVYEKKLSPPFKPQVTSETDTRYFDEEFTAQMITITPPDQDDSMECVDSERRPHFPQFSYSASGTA
Sequence of Phosphatidylinositol 4,5-bisphosphate 3-kinase catalytic subunit gamma isoform (P48736 whole entry, canonical isoform): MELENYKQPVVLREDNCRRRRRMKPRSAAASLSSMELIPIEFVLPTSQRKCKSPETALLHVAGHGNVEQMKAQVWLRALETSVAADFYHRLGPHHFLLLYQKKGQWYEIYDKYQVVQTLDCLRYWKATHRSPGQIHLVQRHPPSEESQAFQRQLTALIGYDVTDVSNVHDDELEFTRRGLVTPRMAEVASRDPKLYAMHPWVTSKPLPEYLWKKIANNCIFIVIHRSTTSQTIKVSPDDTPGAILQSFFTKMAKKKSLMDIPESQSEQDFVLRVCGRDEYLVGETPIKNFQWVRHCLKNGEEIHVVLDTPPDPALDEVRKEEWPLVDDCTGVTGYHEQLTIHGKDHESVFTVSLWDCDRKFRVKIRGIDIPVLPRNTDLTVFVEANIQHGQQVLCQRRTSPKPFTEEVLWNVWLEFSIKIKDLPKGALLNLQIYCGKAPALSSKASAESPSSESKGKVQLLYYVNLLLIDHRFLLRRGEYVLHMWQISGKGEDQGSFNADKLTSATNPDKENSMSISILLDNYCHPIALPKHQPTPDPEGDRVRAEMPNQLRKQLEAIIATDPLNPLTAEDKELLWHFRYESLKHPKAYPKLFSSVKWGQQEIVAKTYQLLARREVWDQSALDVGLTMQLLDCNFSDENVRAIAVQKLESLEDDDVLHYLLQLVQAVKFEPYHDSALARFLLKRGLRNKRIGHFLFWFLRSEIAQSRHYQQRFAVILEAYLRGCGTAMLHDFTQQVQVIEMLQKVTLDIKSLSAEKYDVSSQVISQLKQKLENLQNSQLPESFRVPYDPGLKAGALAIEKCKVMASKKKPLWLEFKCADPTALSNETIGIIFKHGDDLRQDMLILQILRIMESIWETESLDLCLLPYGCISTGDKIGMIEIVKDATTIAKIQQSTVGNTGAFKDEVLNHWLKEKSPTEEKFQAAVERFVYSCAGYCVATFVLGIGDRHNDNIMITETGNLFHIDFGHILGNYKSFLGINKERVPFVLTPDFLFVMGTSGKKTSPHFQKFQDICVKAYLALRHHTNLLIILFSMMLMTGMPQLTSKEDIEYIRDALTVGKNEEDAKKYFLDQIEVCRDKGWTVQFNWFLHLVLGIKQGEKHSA

Broadly, the pIC50 is −log10 of the IC50, conventionally taken in molar units. The term GI50 denotes the concentration giving 50% growth inhibition. The low end stands for more potent growth inhibition, the high end for less potent growth inhibition. As for `C(#Cc1n[nH]c2ccccc12)c1cccnc1`, the pIC50 in data set [1] was < 4.30; in data set [5], < 4.00. Besides, the 50% growth inhibitory concentration (GI50) was 6.81 µM in [2], 5.21 µM in [3], 10.5 µM in data set [6] and 3.66 µM in data set [7]. Moreover, the inhibition result in data set [4] was “inactive”.
On to `Fc1cc(F)cc(C#Cc2n[nH]c3ccccc23)c1`, for which the pIC50 is < 4.00 in data set [8], < 4.00 in data set [9], < 3.70 in data set [1] and < 4.00 in data set [5]. Besides, the inhibition entry in data set [4] was “inactive”.
With `Nc1ccc(C#Cc2n[nH]c3ccccc23)cc1`, the pIC50 was 5.98 in [8]; 4.41 in data set [9]; 4.97 in data set [1]; < 4.00 in data set [10]; < 4.00 in data set [11]; 5.30 in [5]. The figures for the 50% growth inhibitory concentration (GI50) in [2], in data set [6] and in data set [7] were 2.51 µM, 8.28 µM and 3.23 µM, respectively. Further, in data set [4], the inhibition entry was “inactive”.
`Nc1ccccc1C#Cc1n[nH]c2ccccc12`: the pIC50 is < 4.00 in data set [8], < 4.00 in [9], < 4.30 in data set [1] and < 4.00 in data set [5]. Besides, the inhibition result in data set [4] is “inactive”.
Regarding `CN(C)CC#Cc1n[nH]c2ccccc12`, the negative-log IC50 (pIC50) in data set [8] is < 4.30; in [9], < 4.00; in [1], < 4.30; in data set [5], < 4.00. Besides, the inhibition result in data set [4] is “inactive”.
On to `C(#Cc1n[nH]c2ccccc12)c1ccsc1`, for which the negative logarithm of the IC50 (pIC50) in [8], in data set [9], in data set [1] and in data set [5] was < 4.00 each time. Also, the inhibition entry in data set [4] is “inactive”.
Take `C(#Cc1n[nH]c2ncccc12)c1cccnc1`: the pIC50 in data set [8] is 5.05; in data set [9] it was < 4.30; in data set [1], < 5.00; in data set [5], 5.30. The inhibition result in [4] was “inactive”.
Taken in the same sequence, the figures for `C(#CC1CCCC1)c1n[nH]c2ccccc12` were < 4.00, < 4.00, < 4.30, < 4.00 and “inactive”.
In the case of `FC(F)(F)c1cc(C#Cc2n[nH]c3ccccc23)cc(C(F)(F)F)c1`, the negative-log IC50 (pIC50) in data set [8], in [9], in data set [1] and in [5] was < 4.00 throughout. For the same molecule, in data set [4], the inhibition entry was “inactive”.
As to `Nc1cccc(C#Cc2n[nH]c3ccccc23)c1`, the pIC50 in [10] and in data set [11] was < 4.00 throughout. Further, the concentration for 50% growth inhibition (GI50) in data set [2] was found to be 2.84 µM; in data set [3], 5.21 µM; in [6], 8.29 µM; in data set [7], 10.4 µM. For the same molecule, the Stability in [12] is on record as 100%. In [4], the inhibition entry was “inactive”. For the same molecule, the t1/2 in [13] is > 1 h.
`C(#Cc1n[nH]c2ccccc12)c1ccccn1`: the negative logarithm of the IC50 (pIC50) in data set [8] is < 4.00; in data set [9], < 4.60; in data set [1] it was < 4.30; in [5], < 4.00. In addition, the inhibition result in data set [4] is “inactive”.
For `C(#CC1CC1)c1n[nH]c2ccccc12`, the negative logarithm of the IC50 (pIC50) in data set [8] was < 4.00; in data set [9] it was < 4.00; in [1], < 4.30; in data set [5], < 4.00. Also, the inhibition result in data set [4] was “inactive”.
Regarding `C(#Cc1n[nH]c2ccccc12)c1ccccc1`, the pIC50 in data set [8] is < 4.00; in data set [9], < 4.30; in [1], < 4.30; in data set [5] it was < 4.00. For the same molecule, the inhibition result in data set [4] is “inactive”.
For `C(#Cc1n[nH]c2ncccc12)c1ccncc1`, the pIC50 was 5.52 in data set [8] and < 4.30 in data set [9]. In addition, the inhibition entry in data set [4] is “inactive”.
With `N#Cc1ccc(C#Cc2n[nH]c3ccccc23)cc1`, the pIC50 in [8] is < 4.00; in data set [9] it was < 4.00; in data set [1] it was < 4.30; in data set [5], < 4.00. The inhibition result in data set [4] is “inactive”.

The values above are taken from ChEMBL document CHEMBL1629532, “Design, synthesis, and structure-activity relationships of 3-ethynyl-1H-indazoles as inhibitors of the phosphatidylinositol 3-kinase signaling pathway” (J Med Chem, 2010).
